According to ChEMBL document CHEMBL2069242, “Structure and activity relationship in the (S)-N-chroman-3-ylcarboxamide series of voltage-gated sodium channel blockers” (Bioorg Med Chem Lett, 2012):
Converted amounts (≈) assume the structure as drawn. The source made the active and inactive calls. The calls are words filed in the database; no cut-off is given here.

Tests used:
[1] = Solubility of the compound; type: physicochemical
[2] = molecular target: Sodium channel protein type 5 subunit alpha (Homo sapiens, UniProt Q14524); assay: Inhibition of human NaV1.5 expressed in CHO cells by IonWorks assay; type: cell-based
[3] = molecular target: Voltage-gated inwardly rectifying potassium channel KCNH2 (Homo sapiens, UniProt Q12809); assay: Inhibition of human ERG expressed in CHO cells by IonWorks HT assay; type: cell-based
[4] = molecular target: Sodium channel protein type 9 subunit alpha (Homo sapiens, UniProt Q15858); assay: Inhibition of human NaV1.7 expressed in HEK293 cells by whole-cell voltage clamp assay; type: cell-based
Outline: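 Human NaV1.7 α-subunit stably expressed in HEK293 cells. Currents were recorded by perforated whole-cell automated planar patch clamp (IonWorks Quattro) in D-PBS external solution with 5.5 mM glucose. Cells were held at −65 mV, and a train of eight 30 ms steps to −20 mV at 3 Hz was applied. Half-log serial dilutions were made in DMSO, giving 0.3% DMSO in the recording solution.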

Liver microsomes [5] = assay: Intrinsic clearance in human liver microsomes assessed per ug of protein; type: ADME, Microsome
Liver microsomes [6] = assay: Intrinsic clearance in rat liver microsomes assessed per ug of protein; type: ADME, Microsome
[7] = molecular target: Serotonin (5-HT) receptor (Homo sapiens) (UniProt P30939+P41595+Q13639+P28222+P46098+P08908+P28221+P28223+P28335+P28566+P34969+P50406+P47898+A5X5Y0+O95264+Q70Z44+Q8WXA8); assay: Activity at 5HT receptor; type: protein assay

Sodium channel protein type 9 subunit alpha, sequence (Q15858 whole entry): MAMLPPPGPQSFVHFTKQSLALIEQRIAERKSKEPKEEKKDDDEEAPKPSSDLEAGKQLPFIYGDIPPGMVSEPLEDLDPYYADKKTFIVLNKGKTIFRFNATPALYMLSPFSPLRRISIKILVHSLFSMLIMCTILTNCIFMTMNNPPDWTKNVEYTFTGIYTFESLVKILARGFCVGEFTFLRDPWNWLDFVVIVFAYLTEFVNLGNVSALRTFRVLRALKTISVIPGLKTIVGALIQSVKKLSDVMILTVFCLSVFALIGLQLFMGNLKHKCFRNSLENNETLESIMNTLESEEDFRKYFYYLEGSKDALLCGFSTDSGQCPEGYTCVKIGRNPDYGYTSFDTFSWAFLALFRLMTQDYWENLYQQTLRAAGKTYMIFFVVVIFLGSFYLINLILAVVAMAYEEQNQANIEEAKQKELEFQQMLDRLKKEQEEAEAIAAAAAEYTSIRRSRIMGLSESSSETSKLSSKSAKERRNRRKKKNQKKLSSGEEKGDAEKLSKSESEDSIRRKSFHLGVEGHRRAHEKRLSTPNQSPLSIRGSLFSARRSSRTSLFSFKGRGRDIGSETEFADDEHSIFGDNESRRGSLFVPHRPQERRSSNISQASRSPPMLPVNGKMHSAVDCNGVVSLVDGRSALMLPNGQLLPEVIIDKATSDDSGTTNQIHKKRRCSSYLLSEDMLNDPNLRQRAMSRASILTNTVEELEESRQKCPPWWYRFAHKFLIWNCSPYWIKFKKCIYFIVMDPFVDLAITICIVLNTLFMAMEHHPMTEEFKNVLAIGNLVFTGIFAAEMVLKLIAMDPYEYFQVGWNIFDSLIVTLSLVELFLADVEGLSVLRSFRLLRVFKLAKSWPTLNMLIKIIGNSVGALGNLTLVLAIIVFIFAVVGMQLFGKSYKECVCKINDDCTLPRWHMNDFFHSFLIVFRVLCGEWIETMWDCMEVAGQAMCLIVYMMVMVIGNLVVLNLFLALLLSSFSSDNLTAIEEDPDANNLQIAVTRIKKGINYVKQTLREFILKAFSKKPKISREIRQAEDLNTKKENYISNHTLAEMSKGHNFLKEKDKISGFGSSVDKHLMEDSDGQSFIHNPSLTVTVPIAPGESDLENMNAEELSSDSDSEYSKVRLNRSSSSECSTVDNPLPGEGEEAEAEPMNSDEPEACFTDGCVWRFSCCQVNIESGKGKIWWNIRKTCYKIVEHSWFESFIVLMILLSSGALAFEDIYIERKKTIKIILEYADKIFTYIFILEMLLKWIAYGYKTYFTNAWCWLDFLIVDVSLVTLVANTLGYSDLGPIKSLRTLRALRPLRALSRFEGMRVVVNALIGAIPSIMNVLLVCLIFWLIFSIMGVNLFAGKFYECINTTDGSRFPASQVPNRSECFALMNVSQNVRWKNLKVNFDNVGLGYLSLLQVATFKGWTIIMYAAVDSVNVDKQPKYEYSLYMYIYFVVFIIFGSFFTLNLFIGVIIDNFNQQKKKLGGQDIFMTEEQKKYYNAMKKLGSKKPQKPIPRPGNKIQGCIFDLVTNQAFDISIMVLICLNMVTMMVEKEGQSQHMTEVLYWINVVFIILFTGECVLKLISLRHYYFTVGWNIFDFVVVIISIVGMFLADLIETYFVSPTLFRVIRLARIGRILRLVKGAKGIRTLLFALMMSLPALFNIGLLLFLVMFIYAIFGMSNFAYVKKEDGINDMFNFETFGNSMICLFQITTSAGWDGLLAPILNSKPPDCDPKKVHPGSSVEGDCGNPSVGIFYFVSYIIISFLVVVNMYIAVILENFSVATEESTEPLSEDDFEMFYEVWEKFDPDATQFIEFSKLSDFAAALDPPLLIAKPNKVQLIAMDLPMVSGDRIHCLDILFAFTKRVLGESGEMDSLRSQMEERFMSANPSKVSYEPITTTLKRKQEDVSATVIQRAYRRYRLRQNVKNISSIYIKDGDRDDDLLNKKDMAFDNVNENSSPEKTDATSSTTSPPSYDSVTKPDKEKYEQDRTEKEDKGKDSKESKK
Sodium channel protein type 5 subunit alpha, sequence (Q14524 whole entry): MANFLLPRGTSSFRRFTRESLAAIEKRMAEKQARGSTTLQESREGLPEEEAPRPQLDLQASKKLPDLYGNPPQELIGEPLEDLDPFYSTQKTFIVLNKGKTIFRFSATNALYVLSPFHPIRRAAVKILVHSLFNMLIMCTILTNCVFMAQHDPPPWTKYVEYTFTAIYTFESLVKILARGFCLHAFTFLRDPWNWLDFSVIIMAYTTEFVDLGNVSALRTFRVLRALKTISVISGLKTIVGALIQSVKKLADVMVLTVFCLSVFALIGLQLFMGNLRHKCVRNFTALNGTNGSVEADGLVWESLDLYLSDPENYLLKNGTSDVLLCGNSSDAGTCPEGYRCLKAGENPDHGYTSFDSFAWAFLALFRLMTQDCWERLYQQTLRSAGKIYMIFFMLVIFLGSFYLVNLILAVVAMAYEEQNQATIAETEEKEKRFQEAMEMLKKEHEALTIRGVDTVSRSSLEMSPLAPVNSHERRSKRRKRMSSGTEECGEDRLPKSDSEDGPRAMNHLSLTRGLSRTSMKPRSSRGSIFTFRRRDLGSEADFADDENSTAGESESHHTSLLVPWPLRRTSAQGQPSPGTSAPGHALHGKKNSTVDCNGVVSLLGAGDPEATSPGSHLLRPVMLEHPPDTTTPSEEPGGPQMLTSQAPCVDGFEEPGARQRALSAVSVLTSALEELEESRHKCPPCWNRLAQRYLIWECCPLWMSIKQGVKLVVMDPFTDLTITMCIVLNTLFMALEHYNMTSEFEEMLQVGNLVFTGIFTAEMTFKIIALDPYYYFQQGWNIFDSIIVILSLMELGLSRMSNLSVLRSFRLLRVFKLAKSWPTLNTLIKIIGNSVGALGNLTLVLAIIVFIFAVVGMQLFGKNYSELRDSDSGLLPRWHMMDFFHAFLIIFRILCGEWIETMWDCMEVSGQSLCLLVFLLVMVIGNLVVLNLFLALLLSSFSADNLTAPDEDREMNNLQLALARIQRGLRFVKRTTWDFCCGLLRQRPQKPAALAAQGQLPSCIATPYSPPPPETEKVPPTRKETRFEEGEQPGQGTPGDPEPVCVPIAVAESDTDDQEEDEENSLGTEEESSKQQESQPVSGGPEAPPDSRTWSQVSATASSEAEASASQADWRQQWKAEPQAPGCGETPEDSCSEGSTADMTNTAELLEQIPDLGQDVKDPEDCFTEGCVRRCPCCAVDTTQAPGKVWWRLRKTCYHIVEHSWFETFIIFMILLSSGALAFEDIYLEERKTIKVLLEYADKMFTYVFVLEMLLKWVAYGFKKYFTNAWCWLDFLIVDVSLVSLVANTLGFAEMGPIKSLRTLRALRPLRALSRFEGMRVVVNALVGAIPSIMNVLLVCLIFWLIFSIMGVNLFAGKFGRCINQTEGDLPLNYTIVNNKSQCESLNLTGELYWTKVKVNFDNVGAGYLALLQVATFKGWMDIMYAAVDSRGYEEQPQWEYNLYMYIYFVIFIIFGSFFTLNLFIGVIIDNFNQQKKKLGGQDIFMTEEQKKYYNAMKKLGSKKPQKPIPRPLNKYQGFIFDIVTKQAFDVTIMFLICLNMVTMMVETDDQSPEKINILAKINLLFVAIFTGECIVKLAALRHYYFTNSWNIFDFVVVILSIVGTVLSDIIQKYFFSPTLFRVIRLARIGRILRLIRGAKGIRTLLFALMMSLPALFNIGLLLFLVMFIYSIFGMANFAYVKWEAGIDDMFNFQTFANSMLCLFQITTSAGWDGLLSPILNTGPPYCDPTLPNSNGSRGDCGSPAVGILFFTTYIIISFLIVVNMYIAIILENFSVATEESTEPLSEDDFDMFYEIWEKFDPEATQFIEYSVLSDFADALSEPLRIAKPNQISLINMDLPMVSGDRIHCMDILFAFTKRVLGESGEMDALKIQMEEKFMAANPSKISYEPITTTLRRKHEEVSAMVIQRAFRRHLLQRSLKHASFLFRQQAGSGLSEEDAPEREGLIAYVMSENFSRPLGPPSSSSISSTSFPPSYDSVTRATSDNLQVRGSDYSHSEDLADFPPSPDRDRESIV
Voltage-gated inwardly rectifying potassium channel KCNH2, sequence (Q12809 whole entry): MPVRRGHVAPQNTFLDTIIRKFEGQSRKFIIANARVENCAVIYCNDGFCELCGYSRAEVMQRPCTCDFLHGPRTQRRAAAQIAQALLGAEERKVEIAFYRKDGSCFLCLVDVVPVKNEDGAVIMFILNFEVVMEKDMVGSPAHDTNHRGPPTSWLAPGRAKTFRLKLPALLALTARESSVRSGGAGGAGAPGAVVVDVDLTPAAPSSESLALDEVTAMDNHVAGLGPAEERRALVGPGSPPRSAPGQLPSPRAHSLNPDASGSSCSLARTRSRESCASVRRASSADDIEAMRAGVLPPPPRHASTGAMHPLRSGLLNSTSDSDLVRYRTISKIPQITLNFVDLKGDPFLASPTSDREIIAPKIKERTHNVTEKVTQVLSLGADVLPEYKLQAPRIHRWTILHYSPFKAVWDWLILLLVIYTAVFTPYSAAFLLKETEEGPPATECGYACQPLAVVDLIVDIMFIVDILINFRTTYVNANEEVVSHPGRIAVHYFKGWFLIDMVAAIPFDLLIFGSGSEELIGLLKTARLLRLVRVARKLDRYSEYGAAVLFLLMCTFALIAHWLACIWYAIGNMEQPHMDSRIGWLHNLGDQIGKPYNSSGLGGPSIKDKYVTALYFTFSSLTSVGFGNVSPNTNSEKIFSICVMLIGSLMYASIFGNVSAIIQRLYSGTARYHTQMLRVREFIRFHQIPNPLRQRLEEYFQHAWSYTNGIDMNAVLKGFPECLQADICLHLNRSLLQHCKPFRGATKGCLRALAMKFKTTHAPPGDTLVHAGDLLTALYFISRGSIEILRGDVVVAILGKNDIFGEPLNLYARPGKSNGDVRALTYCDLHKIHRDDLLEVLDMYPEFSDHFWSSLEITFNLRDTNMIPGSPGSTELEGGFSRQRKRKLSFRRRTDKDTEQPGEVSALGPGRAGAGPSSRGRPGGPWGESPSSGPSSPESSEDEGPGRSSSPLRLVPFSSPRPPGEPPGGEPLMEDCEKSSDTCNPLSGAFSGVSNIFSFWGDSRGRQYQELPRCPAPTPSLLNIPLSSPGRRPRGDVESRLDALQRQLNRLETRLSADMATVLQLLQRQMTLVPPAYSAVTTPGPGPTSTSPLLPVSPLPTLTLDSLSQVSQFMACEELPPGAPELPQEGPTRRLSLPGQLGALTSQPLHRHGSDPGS

| solubility [1] | IC50 [4] | CLint (Liver microsomes [5]) | CLint (Liver microsomes [6]) | CLH (Liver microsomes [5]) | Activity [7] | Compound | IC50 [2] | IC50 [3] |
| --- | --- | --- | --- | --- | --- | --- | --- | --- |
| 396 µM (≈ 156 µg/mL) |  |  |  |  |  | COCCn1nc(C)c(C(=O)N[C@@H]2COc3cccc(-c4cccnc4)c3C2)n1 | > 31.6 µM |  |
| 29 µM (≈ 12.5 µg/mL) |  | 161 µL/min/mg | 64 µL/min/mg |  |  | O=C(N[C@@H]1COc2cccc(-c3cccnc3)c2C1)c1ccc(OCC(F)(F)F)nc1 | 3.16 µM |  |
| < 1 µM |  | < 10 µL/min/mg | < 10 µL/min/mg |  |  | COc1ncc(-c2cccc3c2C[C@H](NC(=O)c2ccc(OCC(F)(F)F)nc2)CO3)cn1 | 6.31 µM |  |
| 4 µM (≈ 1.84 µg/mL) | 0.158 µM |  | 9 µL/min/mg | Stable |  | Cc1ccc(-n2nc(C)c(C(=O)N[C@@H]3COc4cccc(N5CCN(C)CC5)c4C3)n2)c(C)c1 | 2.51 µM |  |
| 5 µM (≈ 2.07 µg/mL) |  |  |  |  |  | O=C(N[C@@H]1COc2cccc(-c3cccnc3)c2C1)c1ccc(OC(F)(F)F)cc1 | 3.16 µM |  |
| 211 µM (≈ 91.3 µg/mL) | 0.316 µM | 14 µL/min/mg | 4 µL/min/mg |  | Active | Cc1nn(-c2ccccc2)nc1C(=O)N[C@@H]1COc2cccc(N3CCN(C)CC3)c2C1 | 5.01 µM | 7.94 µM |
| 306 µM (≈ 120 µg/mL) | 25.1 µM |  |  |  |  | COCCn1nc(C)c(C(=O)N[C@@H]2COc3cccc(-c4ccncc4)c3C2)n1 | > 31.6 µM |  |
| 17 µM (≈ 7.81 µg/mL) | 0.501 µM | 15 µL/min/mg | < 10 µL/min/mg |  | inactive | O=C(N[C@@H]1COc2cccc(-c3ccnc(CO)c3)c2C1)c1ccc(OCC(F)(F)F)nc1 | 6.31 µM |  |

Second part, the compound before the results:

| Compound | solubility [1] | IC50 [4] | CLint (Liver microsomes [5]) | CLint (Liver microsomes [6]) | CLH (Liver microsomes [5]) | Activity [7] | IC50 [2] | IC50 [3] |
| --- | --- | --- | --- | --- | --- | --- | --- | --- |
| CCCCOc1ccc(C(=O)N[C@@H]2COc3cccc(N4CCN(C)CC4)c3C2)cc1 | 1 µM (≈ 0.424 µg/mL) | 1 µM | 361 µL/min/mg | 82 µL/min/mg |  |  | > 6.31 µM | 6.31 µM |
| COc1cnc(-c2cccc3c2C[C@@H](NC(=O)c2ccc(COCC(F)(F)F)nc2)CO3)cn1 |  | > 10 µM | 16 µL/min/mg | 21 µL/min/mg |  |  |  |  |
| CN1CCN(c2cccc3c2C[C@H](NC(=O)c2ccc(OCC(F)(F)F)nc2)CO3)CC1 | 82 µM (≈ 36.9 µg/mL) | 0.794 µM | < 10 µL/min/mg | < 10 µL/min/mg |  |  | 5.01 µM | 7.94 µM |
| COc1ncc(-c2cccc3c2C[C@H](NC(=O)c2ccc(OCC(F)(F)F)nc2)CO3)cc1F | 1.1 µM (≈ 0.525 µg/mL) |  | 19 µL/min/mg | 10 µL/min/mg |  |  | 3.98 µM |  |
| COc1cnc(-c2cccc3c2C[C@H](NC(=O)c2ccc(OCC(F)(F)F)nc2)CO3)cn1 | < 1 µM | 0.126 µM | 14 µL/min/mg | 14 µL/min/mg |  |  | > 25.1 µM | > 31.6 µM |
| CN1CCN(c2cccc3c2C[C@H](NC(=O)c2ccc(OC(F)(F)F)cc2)CO3)CC1 | 27 µM (≈ 11.8 µg/mL) | 2 µM | 2.5 µL/min/mg | 18 µL/min/mg |  |  | 2 µM | 7.94 µM |
| Cc1cnc(-c2cccc3c2C[C@H](NC(=O)c2ccc(OCC(F)(F)F)nc2)CO3)cn1 | < 1 µM | 0.0794 µM | 16 µL/min/mg | < 10 µL/min/mg |  |  | > 3.16 µM | > 31.6 µM |
